Here are results for two molecules from ChEMBL document CHEMBL5154683, “A 5-FU Precursor Designed to Evade Anabolic and Catabolic Drug Pathways and Activated by Pd Chemistry In Vitro and In Vivo” (J Med Chem, 2022).

The structures appear in SMILES notation.

Data set [1] relates to HCT-116. Description: Antiproliferative activity against human HCT-116 cells assessed as reduction in cell viability at 100 uM incubated for 5 days in presence of Pd-resins at 0.8 mg/ml by PrestoBlue dye based assay relative to control. In kind it is functional. The conditions noted are these: time 5 day. The gist of the method:
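HCT116 seeded at 750 cells/well and grown 48 h. Medium then replaced with fresh medium with or without Pd resins (20–160 μg per well; 0.2–1.4 mg/mL). Compound added as 5 μL of a 2 mM stock in 2% DMSO/medium, incubated 5 d. PrestoBlue fluorescence read; values normalised to untreated cells within each resin dilution.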

Data set [2] in a line: Prodrug conversion in human liver S9 fraction assessed as DH5FU metabolite formation at 1.6 mM incubated for 1 hr in presence of NADPH by 19F-NMR based analysis. In kind it is ADME, subcellular. As to conditions: s9, 1 h, 1600 µM. The gist of the method: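 Compound added as 150 mM stock in DMSO-d₆, preincubated 5 min at 37 °C with enzyme mixture, then NADPH added (1 mM) and incubated 1 h at 37 °C, 600 rpm; controls without NADPH and without enzymes. Stopped with EtOAc, dried under N₂, redissolved in DMSO-d₆, DH5FU detected by ¹⁹F NMR vs authentic sample.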

The subject of data set [3] is BXPC-3. Description: Antiproliferative activity against human BxPC-3 cells assessed as reduction in cell viability measured after 5 days by PrestoBlue reagent based assay. In kind it is functional. The conditions noted are these: BXPC-3, 120 h. Put shortly:
(§1)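 Cells in 10% FBS, 2 mM L-glutamine media at 37 °C, 5% CO₂ (HCT116 in McCoy's 5A, BxPC-3 in RPMI). Seeded at 3000 (HCT116) or 2500 (BxPC-3) cells/well and grown 48 h. Medium then replaced with drug-containing medium, 0.1% DMSO, for 5 d. PrestoBlue 10% v/v added for 1 h, fluorescence read ex 540/em 590 nm. Normalised to DMSO-only wells; sigmoidal variable-slope fit; n = 3.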

The subject of data set [4] is HCT-116. Put plainly: Antiproliferative activity against human HCT-116 cells assessed as reduction in cell viability measured after 5 days by PrestoBlue reagent based assay. As to conditions: HCT-116, 120 h. In kind it is functional. The gist of the method:
as §1

Turning to `C#CCn1cc(F)c(=O)[nH]c1=O`, in data set [1], the Activity came out at 14%. The Drug metabolism result in data set [2] is on record as “Metabolite_Detected”.
As for `O=c1[nH]cc(F)c(=O)[nH]1` [FLUOROURACIL], the EC50 in data set [3] came to 140 nM; in data set [4] it was 500 nM. The Drug metabolism entry in data set [2] is recorded as “Metabolite_Detected”.
